ChEMBL document CHEMBL3286351, “Antibacterial evaluation of structurally amphipathic, membrane active small cationic peptidomimetics: synthesized by incorporating 3-amino benzoic acid as peptidomimetic element” (Eur J Med Chem, 2014)
In brackets after ≈: the same amount, converted by molar mass. Where a SMILES comes first, the peptide text is derived from it. [ ]: non-standard residue; d: D form. 3Abz = Nc1cccc(C(=O)O)c1; Orn = NCCC[CH](N)C(=O)O

Legend:
[1] = tested on: Staphylococcus epidermidis; test: Antibacterial activity against methicillin-resistant Staphylococcus epidermidis ATCC 51625 assessed as growth inhibition after 18 hrs by CLSI microdilution broth assay; type: functional; conditions: ATCC 51625, 18 h
Method in brief: (§1)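 Modified CLSI broth microdilution in Mueller-Hinton broth. Wells held 90 µL of about 2 × 10^5 CFU/mL inoculum plus 10 µL of serially diluted peptidomimetic, range 0.7-100 µg/mL. Plates were incubated overnight with agitation at 37 °C and absorbance read at 600 nm after 18 h. Controls: inoculum without compound, and uninoculated broth. Run in triplicate.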

[2] = Induction of hemolysis in human RBC assessed as hemoglobin release after 1 hr by microtiter plate reader analysis; type: cell-based, Erythrocyte; conditions: for HC10: erythrocyte, 1 h; for HC50 at 1 h: red blood cells
Method in brief: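 Freshly isolated human RBCs washed three times in PBS (35 mM phosphate, 150 mM NaCl, pH 7.2) and used as a 4% (v/v) suspension. Mixed 1:1 with twofold serial dilutions of compound, incubated 1 h at 37 °C without agitation, then centrifuged. Supernatant A540 read. PBS defined 0% and 1% Triton X-100 defined 100% lysis; HC50 and HC10 derived.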

[3] = Selectivity ratio of HC50 for hemolysis in human RBC to MIC for Staphylococcus aureus
[4] = Retention time of the compound by HPLC analysis; type: physicochemical
Method in brief: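 Analytical RP-HPLC on a C18 column (5 µm, 4.6 × 250 mm) at room temperature. Run a linear gradient of 0.5-60% acetonitrile containing 0.05% TFA against water containing 0.05% TFA at 0.5 mL/min.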

Escherichia coli = test: Antibacterial activity against Escherichia coli MTCC 723 assessed as growth inhibition after 18 hrs by CLSI microdilution broth assay; type: functional; conditions: MTCC 723, 18 h
Pseudomonas aeruginosa = test: Antibacterial activity against Pseudomonas aeruginosa MTCC 2295 assessed as growth inhibition after 18 hrs by CLSI microdilution broth assay; type: functional; conditions: MTCC 2295, 18 h
Staphylococcus aureus [5] = test: Antibacterial activity against Staphylococcus aureus MTCC 3160 assessed as growth inhibition after 18 hrs by CLSI microdilution broth assay; type: functional; conditions: MTCC 3160, 18 h
Bacillus subtilis = test: Antibacterial activity against Bacillus subtilis MTCC 2763 assessed as growth inhibition after 18 hrs by CLSI microdilution broth assay; type: functional; conditions: MTCC 2763, 18 h
Staphylococcus aureus [6] = test: Antibacterial activity against methicillin-resistant Staphylococcus aureus ATCC BAA-1720 assessed as growth inhibition after 18 hrs by CLSI microdilution broth assay; type: functional; conditions: ATCC BAA-1720, 18 h; method in brief: as §1

N=C(N)NCCCC(N)C(=O)NC(Cc1c[nH]c2ccccc12)C(=O)Nc1cccc(C(=O)NC(CCCNC(=N)N)C(N)=O)c1 (stereo not given) (H-RW[3Abz]R-NH2; configuration not given here)
MIC [1]: 70 µg/mL (≈ 110 µM) | HC10 [2]: 205 µg/mL | HC50 at 1 h [2]: 500 µg/mL | Selectivity ratio [3]: 10 | Retention_time [4]: 23.821 min | MIC (Escherichia coli): 70 µg/mL (≈ 110 µM) | MIC (Pseudomonas aeruginosa): 75 µg/mL (≈ 118 µM) | MIC (Staphylococcus aureus [5]): 50 µg/mL (≈ 78.8 µM) | MIC (Bacillus subtilis): 100 µg/mL (≈ 158 µM) | MIC (Staphylococcus aureus [6]): 60 µg/mL (≈ 94.5 µM)

N=C(N)NCCCC(N)C(=O)NC(Cc1c[nH]c2ccccc12)C(=O)Nc1cccc(C(=O)NC(CCCNC(=N)N)C(=O)NC(CCCNC(=N)N)C(N)=O)c1 (stereo not given) (H-RW[3Abz]RR-NH2; configuration not given here)
MIC [1]: 75 µg/mL (≈ 94.8 µM) | HC10 [2]: 350 µg/mL | HC50 at 1 h [2]: > 500 µg/mL | Selectivity ratio [3]: > 7.14 | Retention_time [4]: 22.534 min | MIC (Escherichia coli): 100 µg/mL (≈ 126 µM) | MIC (Pseudomonas aeruginosa): 75 µg/mL (≈ 94.8 µM) | MIC (Staphylococcus aureus [5]): 70 µg/mL (≈ 88.5 µM) | MIC (Bacillus subtilis): 100 µg/mL (≈ 126 µM) | MIC (Staphylococcus aureus [6]): 75 µg/mL (≈ 94.8 µM)

N=C(N)NCCCC(N)C(=O)NC(Cc1c[nH]c2ccccc12)C(=O)Nc1cccc(C(=O)NC(Cc2c[nH]c3ccccc23)C(=O)NC(CCCNC(=N)N)C(N)=O)c1 (stereo not given) (H-RW[3Abz]WR-NH2; configuration not given here)
MIC [1]: 12.5 µg/mL (≈ 15.2 µM) | HC10 [2]: 250 µg/mL | HC50 at 1 h [2]: 410 µg/mL | Selectivity ratio [3]: 32.8 | Retention_time [4]: 23.89 min | MIC (Escherichia coli): 40 µg/mL (≈ 48.7 µM) | MIC (Pseudomonas aeruginosa): 50 µg/mL (≈ 60.9 µM) | MIC (Staphylococcus aureus [5]): 12.5 µg/mL (≈ 15.2 µM) | MIC (Bacillus subtilis): 50 µg/mL (≈ 60.9 µM) | MIC (Staphylococcus aureus [6]): 10 µg/mL (≈ 12.2 µM)

N=C(N)NCCCC(NC(=O)C(Cc1c[nH]c2ccccc12)NC(=O)c1cccc(NC(=O)C(CCCNC(=N)N)NC(=O)C(CCCNC(=N)N)NC(=O)C(N)Cc2c[nH]c3ccccc23)c1)C(N)=O (stereo not given) (H-WRR[3Abz]WR-NH2; configuration not given here)
MIC [1]: 10 µg/mL (≈ 10.2 µM) | HC10 [2]: 190 µg/mL | HC50 at 1 h [2]: 380 µg/mL | Selectivity ratio [3]: 25.3 | Retention_time [4]: 27.66 min | MIC (Escherichia coli): 50 µg/mL (≈ 51.2 µM) | MIC (Pseudomonas aeruginosa): 50 µg/mL (≈ 51.2 µM) | MIC (Staphylococcus aureus [5]): 15 µg/mL (≈ 15.4 µM) | MIC (Bacillus subtilis): 70 µg/mL (≈ 71.6 µM) | MIC (Staphylococcus aureus [6]): 12.5 µg/mL (≈ 12.8 µM)

N=C(N)NCCCC(NC(=O)C(CCCNC(=N)N)NC(=O)c1cccc(NC(=O)C(Cc2c[nH]c3ccccc23)NC(=O)C(CCCNC(=N)N)NC(=O)C(N)Cc2c[nH]c3ccccc23)c1)C(N)=O (stereo not given) (H-WRW[3Abz]RR-NH2; configuration not given here)
MIC [1]: 25 µg/mL (≈ 25.6 µM) | HC10 [2]: 140 µg/mL | HC50 at 1 h [2]: 370 µg/mL | Selectivity ratio [3]: 14.8 | Retention_time [4]: 27.324 min | MIC (Escherichia coli): 60 µg/mL (≈ 61.4 µM) | MIC (Pseudomonas aeruginosa): 70 µg/mL (≈ 71.6 µM) | MIC (Staphylococcus aureus [5]): 25 µg/mL (≈ 25.6 µM) | MIC (Bacillus subtilis): 40 µg/mL (≈ 40.9 µM) | MIC (Staphylococcus aureus [6]): 25 µg/mL (≈ 25.6 µM)

N=C(N)NCCCC(NC(=O)c1cccc(NC(=O)C(CCCNC(=N)N)NC(=O)C(N)Cc2c[nH]c3ccccc23)c1)C(N)=O (stereo not given) (H-WR[3Abz]R-NH2; configuration not given here)
MIC [1]: 200 µg/mL (≈ 315 µM) | HC10 [2]: 300 µg/mL | HC50 at 1 h [2]: > 500 µg/mL | Selectivity ratio [3]: > 3.3 | Retention_time [4]: 24.184 min | MIC (Escherichia coli): 200 µg/mL (≈ 315 µM) | MIC (Pseudomonas aeruginosa): > 200 µg/mL | MIC (Staphylococcus aureus [5]): 150 µg/mL (≈ 236 µM) | MIC (Bacillus subtilis): 200 µg/mL (≈ 315 µM) | MIC (Staphylococcus aureus [6]): 150 µg/mL (≈ 236 µM)

N=C(N)NCCCC(NC(=O)C(CCCNC(=N)N)NC(=O)c1cccc(NC(=O)C(CCCNC(=N)N)NC(=O)C(N)Cc2c[nH]c3ccccc23)c1)C(N)=O (stereo not given) (H-WR[3Abz]RR-NH2; configuration not given here)
MIC [1]: 100 µg/mL (≈ 126 µM) | HC10 [2]: 325 µg/mL | HC50 at 1 h [2]: > 500 µg/mL | Selectivity ratio [3]: > 5 | Retention_time [4]: 22.64 min | MIC (Escherichia coli): > 200 µg/mL | MIC (Pseudomonas aeruginosa): > 200 µg/mL | MIC (Staphylococcus aureus [5]): 100 µg/mL (≈ 126 µM) | MIC (Bacillus subtilis): 170 µg/mL (≈ 215 µM) | MIC (Staphylococcus aureus [6]): 120 µg/mL (≈ 152 µM)

NCCCC(N)C(=O)NC(CCCN)C(=O)NC(Cc1ccccc1)C(=O)Nc1cccc(C(=O)NC(Cc2ccccc2)C(=O)NC(CCCN)C(N)=O)c1 (stereo not given) (H-[Orn][Orn]F[3Abz]F[Orn]-NH2; configuration not given here)
MIC [1]: > 200 µg/mL | HC10 [2]: 210 µg/mL | HC50 at 1 h [2]: 490 µg/mL | Retention_time [4]: 23.313 min | MIC (Escherichia coli): > 200 µg/mL | MIC (Pseudomonas aeruginosa): > 200 µg/mL | MIC (Staphylococcus aureus [5]): > 200 µg/mL | MIC (Bacillus subtilis): > 200 µg/mL | MIC (Staphylococcus aureus [6]): > 200 µg/mL

CN[C@H](CC(C)C)C(=O)N[C@H]1C(=O)N[C@@H](CC(N)=O)C(=O)N[C@H]2C(=O)N[C@H]3C(=O)N[C@H](C(=O)N[C@H](C(=O)O)c4cc(O)cc(O)c4-c4cc3ccc4O)[C@H](O)c3ccc(c(Cl)c3)Oc3cc2cc(c3O[C@@H]2O[C@H](CO)[C@@H](O)[C@H](O)[C@H]2O[C@H]2C[C@](C)(N)[C@H](O)[C@H](C)O2)Oc2ccc(cc2Cl)[C@H]1O [VANCOMYCIN]
MIC (Staphylococcus aureus [6]): 1.5 µg/mL (≈ 1.04 µM)
